# Key:
# Streptococcus pneumoniae [1] = assay: Antimicrobial activity against Streptococcus pneumoniae 9 expressing mefA after 20 hrs by agar dilution method; format: functional
# Outline: (§1)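 Streptococci, H. influenzae and M. catarrhalis were precultured on blood agar plates. Suspensions of about 10⁶ CFU/ml were inoculated onto sensitivity disk agar supplemented with 5% horse blood and incubated at 37 °C for 20 h. MIC was read as the lowest drug concentration with no visible growth.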
# Streptococcus pyogenes [2] = assay: Antimicrobial activity against drug-susceptible Streptococcus pyogenes 1 after 20 hrs by agar dilution method; format: functional; outline: as §1
# Streptococcus pyogenes [3] = assay: Antimicrobial activity against Streptococcus pyogenes 3 expressing mefA after 20 hrs by agar dilution method; format: functional; outline: as §1
# Moraxella catarrhalis [4] = assay: Antimicrobial activity against drug-susceptible Moraxella catarrhalis 1 after 20 hrs by agar dilution method; format: functional; outline: as §1
# Moraxella catarrhalis [5] = assay: Antimicrobial activity against drug-susceptible Moraxella catarrhalis 2 after 20 hrs by agar dilution method; format: functional; outline: as §1
# Haemophilus influenzae [6] = assay: Antimicrobial activity against drug-susceptible Haemophilus influenzae 1 after 20 hrs by agar dilution method; format: functional; outline: as §1
# Haemophilus influenzae [7] = assay: Antimicrobial activity against drug-susceptible Haemophilus influenzae 2 after 20 hrs by agar dilution method; format: functional; outline: as §1
# Haemophilus influenzae [8] = assay: Antimicrobial activity against drug-susceptible Haemophilus influenzae 4 after 20 hrs by agar dilution method; format: functional; outline: as §1
# Staphylococcus aureus [9] = assay: Antimicrobial activity against drug-susceptible Staphylococcus aureus 209P JC-1 after 20 hrs by agar dilution method; format: functional
# Outline: (§2)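 Agar dilution MIC. S. aureus seed culture was grown in sensitivity test broth. Cell suspension (about 10⁶ CFU/ml) was inoculated onto sensitivity disk agar with 5% horse blood and incubated at 37 °C for 20 h. MIC was the lowest drug concentration that prevented visible growth.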
# Staphylococcus aureus [10] = assay: Antimicrobial activity against drug-susceptible Staphylococcus aureus 2 after 20 hrs by agar dilution method; format: functional; outline: as §2
# Staphylococcus aureus [11] = assay: Antimicrobial activity against drug-susceptible Staphylococcus aureus 3 after 20 hrs by agar dilution method; format: functional; outline: as §2
# Staphylococcus aureus [12] = assay: Antimicrobial activity against Staphylococcus aureus 5 expressing inducible ermB after 20 hrs by agar dilution method; format: functional; outline: as §2
# Streptococcus pneumoniae [13] = assay: Antimicrobial activity against drug-susceptible Streptococcus pneumoniae DP1 Type1 after 20 hrs by agar dilution method; format: functional; outline: as §1
# Streptococcus pneumoniae [14] = assay: Antimicrobial activity against drug-susceptible Streptococcus pneumoniae 2 after 20 hrs by agar dilution method; format: functional; outline: as §1
# Staphylococcus aureus [15] = assay: Antimicrobial activity against Staphylococcus aureus 6 expressing inducible ermC after 20 hrs by agar dilution method
# Streptococcus pneumoniae [16] = assay: Antimicrobial activity against Streptococcus pneumoniae 8 expressing inducible ermB after 20 hrs by agar dilution method; format: functional; outline: as §1
# Streptococcus pneumoniae [17] = assay: Antimicrobial activity against Streptococcus pneumoniae 10 expressing mefA after 20 hrs by agar dilution method; format: functional; outline: as §1
# Streptococcus pyogenes [18] = assay: Antimicrobial activity against Streptococcus pyogenes 2 constitutively expressing ermB after 20 hrs by agar dilution method; format: functional; outline: as §1
# Haemophilus influenzae [19] = assay: Antimicrobial activity against drug-susceptible Haemophilus influenzae 3 after 20 hrs by agar dilution method; format: functional; outline: as §1
# Staphylococcus aureus [20] = assay: Antimicrobial activity against Staphylococcus aureus 4 constitutively expressing ermA after 20 hrs by agar dilution method; format: functional; outline: as §2
# Streptococcus pneumoniae [21] = assay: Antimicrobial activity against drug-susceptible Streptococcus pneumoniae 3 after 20 hrs by agar dilution method; format: functional; details: Streptococcus pneumoniae, 20 h; read-out: MIC; outline: as §1
# Streptococcus pneumoniae [22] = assay: Antimicrobial activity against Streptococcus pneumoniae 4 constitutively expressing ermB after 20 hrs by agar dilution method; format: functional; details: Streptococcus pneumoniae, 20 h; read-out: MIC; outline: as §1
# Streptococcus pneumoniae [23] = assay: Antimicrobial activity against Streptococcus pneumoniae 5 constitutively expressing ermB/mefA after 20 hrs by agar dilution method; format: functional; details: Streptococcus pneumoniae, 20 h; read-out: MIC; outline: as §1
# Streptococcus pneumoniae [24] = assay: Antimicrobial activity against Streptococcus pneumoniae 6 constitutively expressing ermB after 20 hrs by agar dilution method; format: functional; details: Streptococcus pneumoniae, 20 h; read-out: MIC; outline: as §1
# Streptococcus pneumoniae [25] = assay: Antimicrobial activity against Streptococcus pneumoniae 7 expressing inducible ermB after 20 hrs by agar dilution method; format: functional; outline: as §1
# Staphylococcus aureus [26] = assay: Antimicrobial activity against Staphylococcus aureus 6 expressing inducible ermB after 20 hrs by agar dilution method; format: functional; outline: as §2
# [27] = Streptococcus pneumoniae, 20 h, read-out: MIC
# [28] = Moraxella catarrhalis, 20 h, read-out: MIC
# [29] = Haemophilus influenzae, 20 h, read-out: MIC
# [30] = Staphylococcus aureus, 209P, 20 h, read-out: MIC
# [31] = Staphylococcus aureus, 20 h, read-out: MIC
SMILES,MIC (Streptococcus pneumoniae [1]),MIC (Streptococcus pyogenes [2]),MIC (Streptococcus pyogenes [3]),MIC (Moraxella catarrhalis [4]),MIC (Moraxella catarrhalis [5]),MIC (Haemophilus influenzae [6]),MIC (Haemophilus influenzae [7]),MIC (Haemophilus influenzae [8]),MIC (Staphylococcus aureus [9]),MIC (Staphylococcus aureus [10]),MIC (Staphylococcus aureus [11]),MIC (Staphylococcus aureus [12]),MIC (Streptococcus pneumoniae [13]),MIC (Streptococcus pneumoniae [14]),MIC (Staphylococcus aureus [15]),MIC (Streptococcus pneumoniae [16]),MIC (Streptococcus pyogenes [18]),MIC (Moraxella catarrhalis [5]; [28]),MIC (Haemophilus influenzae [7]; [29]),MIC (Streptococcus pneumoniae [25]),other results
CCOC(=O)[C@H]1[C@H](C)O[C@@H](O[C@H]2[C@H](N(C)C)[C@@H](O)[C@H](O[C@H]3[C@@H](CC=O)C[C@@H](C)[C@@H](O)CN(C)CCC(C/C=C/c4ccnc5ccccc45)NC(=O)C[C@@H](OC(=O)CC)[C@@H]3OC)O[C@@H]2C)C[C@@]1(C)O (stereo in doubt),0.5 µg/mL,0.5 µg/mL,2 µg/mL,8 µg/mL,4 µg/mL,64 µg/mL,4 µg/mL,16 µg/mL,4 µg/mL,8 µg/mL,2 µg/mL,2 µg/mL,0.25 µg/mL,0.25 µg/mL,4 µg/mL,,,,,,
CCOC(=O)[C@H]1[C@H](C)O[C@@H](O[C@H]2[C@H](N(C)C)[C@@H](O)[C@H](O[C@H]3[C@@H](CC=O)C[C@@H](C)[C@@H](O)CN(C)CCC(C/C=C/c4cnc5ccccc5c4)NC(=O)C[C@@H](OC(=O)CC)[C@@H]3OC)O[C@@H]2C)C[C@@]1(C)O (stereo in doubt; form 1),0.13 µg/mL,,1 µg/mL,2 µg/mL,,,,,,,,,0.06 µg/mL,,,32 µg/mL,> 128 µg/mL,2 µg/mL,2 µg/mL,32 µg/mL,"MIC (Streptococcus pneumoniae [17]; [27]): 0.13 µg/mL; MIC (Streptococcus pyogenes [2]; Streptococcus pyogenes, 20 h, read-out: MIC): 0.25 µg/mL; MIC (Haemophilus influenzae [6]; [29]): 32 µg/mL; MIC (Haemophilus influenzae [19]; [29]): 16 µg/mL; MIC (Haemophilus influenzae [8]; [29]): 16 µg/mL; MIC (Staphylococcus aureus [9]; [30]): 0.5 µg/mL; MIC (Staphylococcus aureus [10]; [31]): 1 µg/mL; MIC (Staphylococcus aureus [11]; [31]): 0.25 µg/mL; MIC (Staphylococcus aureus [20]): > 128 µg/mL; MIC (Staphylococcus aureus [12]; [31]): 0.5 µg/mL; MIC (Streptococcus pneumoniae [14]; [27]): 0.13 µg/mL; MIC (Streptococcus pneumoniae [21]): 0.13 µg/mL; MIC (Streptococcus pneumoniae [22]): > 128 µg/mL; MIC (Streptococcus pneumoniae [23]): > 128 µg/mL; MIC (Streptococcus pneumoniae [24]): > 128 µg/mL; MIC (Staphylococcus aureus [26]): 1 µg/mL"
CCOC(=O)[C@H]1[C@H](C)O[C@@H](O[C@H]2[C@H](N(C)C)[C@@H](O)[C@H](O[C@H]3[C@@H](CC=O)C[C@@H](C)[C@@H](O)CN(C)CC(/C=C/Cc4cnc5ccccc5c4)CCOC(=O)C[C@@H](OC(=O)CC)[C@@H]3OC)O[C@@H]2C)C[C@@]1(C)O (stereo in doubt; form 1),0.015 µg/mL,0.03 µg/mL,0.13 µg/mL,,,,,4 µg/mL,,,,,,,,1 µg/mL,> 128 µg/mL,1 µg/mL,2 µg/mL,1 µg/mL,MIC (Streptococcus pneumoniae [17]): 0.015 µg/mL; MIC (Moraxella catarrhalis [4]; [28]): 1 µg/mL; MIC (Haemophilus influenzae [6]; [29]): 32 µg/mL; MIC (Haemophilus influenzae [19]; [29]): 8 µg/mL; MIC (Staphylococcus aureus [9]; [30]): 0.13 µg/mL; MIC (Staphylococcus aureus [10]; [31]): 0.25 µg/mL; MIC (Staphylococcus aureus [11]; [31]): 0.13 µg/mL; MIC (Staphylococcus aureus [20]): > 128 µg/mL; MIC (Staphylococcus aureus [12]; [31]): 0.13 µg/mL; MIC (Streptococcus pneumoniae [13]; [27]): < 0.008 µg/mL; MIC (Streptococcus pneumoniae [14]; [27]): 0.03 µg/mL; MIC (Streptococcus pneumoniae [21]): 0.015 µg/mL; MIC (Streptococcus pneumoniae [22]): 128 µg/mL; MIC (Streptococcus pneumoniae [23]): 128 µg/mL; MIC (Streptococcus pneumoniae [24]): 128 µg/mL; MIC (Staphylococcus aureus [26]): 0.25 µg/mL
CCOC(=O)[C@H]1[C@H](C)O[C@@H](O[C@H]2[C@H](N(C)C)[C@@H](O)[C@H](O[C@H]3[C@@H](CC=O)C[C@@H](C)[C@@H](O)CN(CCCCc4ccccc4)CCC(C)NC(=O)C[C@@H](OC(=O)CC)[C@@H]3OC)O[C@@H]2C)C[C@@]1(C)OC(C)=O (stereo in doubt; form 2),,0.06 µg/mL,0.25 µg/mL,0.13 µg/mL,0.25 µg/mL,32 µg/mL,1 µg/mL,8 µg/mL,0.25 µg/mL,1 µg/mL,0.25 µg/mL,0.25 µg/mL,0.13 µg/mL,0.25 µg/mL,0.5 µg/mL,32 µg/mL,,,,32 µg/mL,MIC (Haemophilus influenzae [19]): 8 µg/mL
CCOC(=O)[C@H]1[C@H](C)O[C@@H](O[C@H]2[C@H](N(C)C)[C@@H](O)[C@H](O[C@H]3[C@@H](CC=O)C[C@@H](C)[C@@H](O)CN(C)CC(/C=C/Cc4ccnc5ccccc45)CCOC(=O)C[C@@H](OC(=O)CC)[C@@H]3OC)O[C@@H]2C)C[C@@]1(C)O (stereo in doubt; form 2),0.06 µg/mL,0.13 µg/mL,0.25 µg/mL,2 µg/mL,2 µg/mL,32 µg/mL,,16 µg/mL,0.25 µg/mL,1 µg/mL,0.25 µg/mL,0.25 µg/mL,0.03 µg/mL,0.06 µg/mL,0.5 µg/mL,128 µg/mL,,,4 µg/mL,128 µg/mL,MIC (Streptococcus pneumoniae [17]): 0.06 µg/mL; MIC (Haemophilus influenzae [19]): 16 µg/mL

# Reference: ChEMBL document CHEMBL1151705, “Novel azalides derived from 16-membered macrolides. Part II: Isolation of the linear 9-formylcarboxylic acid and its sequential macrocyclization with an amino alcohol or an azidoamine” (2008)
